This is a sample that favours compounds with a hit; in the whole collection about 3.1% have one here.
GalR3 antag: GalR3 antagonists in HEK293 cells, primary screen, cell-based, fluorescence readout; hit rate 0.44% among 360,000; inhibition, % at 3 µM; HEK293 GalR3-CNG cAMP membrane potential fluorescence; galR3 body fused to GalR1 C-terminus;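 active = inhibition above the screen-wide average plus 3 SD, cut at about 13% in these data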;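 note: forskolin and galanin both at EC90 stimulate the cells; cAMP rise reported by CNG channel membrane potential dye signal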
Target sequence (O60755 1-299 limits assumed): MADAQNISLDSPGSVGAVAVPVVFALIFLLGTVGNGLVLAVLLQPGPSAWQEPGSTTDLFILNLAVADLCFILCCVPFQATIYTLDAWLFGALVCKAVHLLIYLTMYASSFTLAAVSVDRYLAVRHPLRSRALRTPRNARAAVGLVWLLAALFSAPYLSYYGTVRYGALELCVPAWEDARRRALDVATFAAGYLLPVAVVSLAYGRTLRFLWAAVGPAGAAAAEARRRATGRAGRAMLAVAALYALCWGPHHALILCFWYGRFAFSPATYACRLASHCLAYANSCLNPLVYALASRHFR
CHO parental Ca: ATP-evoked calcium signal inhibitors, parental CHO, primary screen, counter-screen for OX1R antagonist project, cell-based, fluorescence, Fluo-8 calcium dye. parental CHO-K1, ATP-induced calcium, Fluo-8 fluorescence. inhibition, % at 5.6 µM. hit rate 0.63% among 330,000. AID 463079, 2010;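 active = inhibition above that plate's mean sample inhibition plus 3 SD, cut at about 26% in these data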
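Material – parental CHO cells · Reagent – ATP stimulus · Compound – single nominal dose of 5.6 µM per compound · Detection – Fluo-8 fluorescence · Read-out basis – percent inhibition of calcium signal · Controls – ATP-challenged DMSO wells low, unchallenged DMSO wells high · Repeats – no replicates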
GPR7 antag: GPR7 receptor antagonists, primary screen, cell-based, fluorescence, single concentration. AID 1861, 2009. hit rate 1.1% among 290,000. Neuropeptides B/W receptor type 1 (Homo sapiens), P48145. inhibition, % at 4.4 µM. GPR7-expressing cells, fluorescence antagonist assay; in the data active = inhibition above about 16%, passing the limit was not always enough;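 note: cells stimulated with the agonist NPW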
Target sequence (P48145 whole entry, looked up): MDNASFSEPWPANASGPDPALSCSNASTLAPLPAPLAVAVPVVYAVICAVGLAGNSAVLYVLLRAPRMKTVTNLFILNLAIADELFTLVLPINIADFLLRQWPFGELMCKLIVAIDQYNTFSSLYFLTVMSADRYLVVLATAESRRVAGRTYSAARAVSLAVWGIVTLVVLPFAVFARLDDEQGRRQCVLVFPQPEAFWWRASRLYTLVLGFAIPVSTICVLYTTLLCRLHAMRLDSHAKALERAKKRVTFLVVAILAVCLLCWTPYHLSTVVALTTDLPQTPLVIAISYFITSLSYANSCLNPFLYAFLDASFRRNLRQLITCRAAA
OX1R antag-1: OX1R (HCRTR1) antagonists, primary screen, fluorescence, CHO/OX1R cells, Fluo-8 calcium, orexin A; Fluo-8 calcium fluorescence; hit rate 0.43% among 330,000; Orexin/Hypocretin receptor type 1 (Homo sapiens), O43613; inhibition, % at 5 µM; AID 434989, 2010;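 active = inhibition above its plate's threshold, mean inhibition of all tested compounds on the plate plus 3 SD, cut at about 37% in these data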
OX1R antag-2: antagonists of human orexin 1 receptor (OX1R); Orexin/Hypocretin receptor type 1 (Homo sapiens), O43613; OX1R-expressing cells, FRET antagonist read-out; inhibition, % at 6.6 µM; hit rate 1.8% among 330,000; AID 485270, 2010; in the data active = inhibition mostly above about 38%, no sharp cut-off; inactive = mostly below about 40%
GalR3 antag conf: GalR3 antagonist hit confirmation, cell-based, fluorescence, triplicate; shares compounds with GalR3 antag; HEK293 GalR3 CNG cAMP biosensor, membrane potential fluorescence; galR3 fused to GalR1 carboxy tail; challenged with forskolin and galanin at EC90; inhibition, % at 3 µM; hit rate 59% among 1,600;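 active = inhibition above the primary screen's cutoff, the mean inhibition of all screened compounds plus 3 SD, cut at about 13% in these data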
CNG parental: nonspecific cAMP agonists in parental HEK-CNG cells, counter-screen for GalR3 antagonist project, cell-based, fluorescence, high throughput. HEK293-CNG parental cells, cAMP membrane potential fluorescence; normalised: DMSO wells 0%, forskolin wells 100%. shares compounds with GalR3 antag. activation, % at 3 µM. AID 652268, 2013. hit rate 10% among 1,600; in the data active = activation above about 1.3%
Numbers stand for hits.

CC(=O)Nc1ccc(NC(=O)Nc2ccc3c(c2)N(C)C(=O)CS3)cc1 was read as GalR3 antag inactive, CHO parental Ca inactive, GPR7 antag inactive, OX1R antag-1 inactive and OX1R antag-2 inactive.
`NC(Cc1ccc(O)cc1)C(=O)NN=Cc1ccccc1O` (stereo unspecified) gave GalR3 antag inactive.
`O=C(CSC1=Nc2ccccc2C2CC=NN12)Nc1ccc2c(c1)OCO2` (stereo unspecified) gave GalR3 antag 20, GPR7 antag inactive, GalR3 antag conf inactive and CNG parental inactive.
Screening COc1ccc2ccccc2c1/C=N/NC(=O)c1cccc(C)c1 returned GalR3 antag inactive, CHO parental Ca inactive, OX1R antag-1 inactive and OX1R antag-2 inactive.
`O=C(NCc1ccc(Cl)cc1)c1ccccc1CCc1ccccc1` gave GalR3 antag inactive, CHO parental Ca inactive, GPR7 antag inactive, OX1R antag-1 inactive and OX1R antag-2 inactive.
`CC1CC(C)CN(C(=O)CSCC(=O)O)C1` (stereo unspecified) gave GalR3 antag 13, CHO parental Ca inactive, GPR7 antag inactive, OX1R antag-1 inactive, OX1R antag-2 inactive, GalR3 antag conf inactive and CNG parental inactive.
`CC(=O)c1ccc(N2CCN(S(=O)(=O)c3ccc4c(c3)CC(C)N4C(C)=O)CC2)cc1` (stereo unspecified) gave GalR3 antag 98, CHO parental Ca inactive, GPR7 antag inactive, OX1R antag-1 42, OX1R antag-2 inactive, GalR3 antag conf 106 and CNG parental inactive.
Screening CN1OC[C@@H]2CN(Cc3ccc4c(c3)OCO4)[C@H](c3ccc(-n4ccnc4)cc3)C[C@@H]21 returned GalR3 antag inactive.
`Cc1ccc(C2CC(c3ccco3)n3ncnc3N2)cc1` (stereo unspecified) gave GalR3 antag inactive, CHO parental Ca inactive, GPR7 antag inactive, OX1R antag-1 inactive and OX1R antag-2 inactive.
`O=C(Nc1nc(-c2ccc3c(c2)OCCO3)cs1)c1ccc(S(=O)(=O)N2CCCCC2)cc1` gave GalR3 antag 20, CHO parental Ca inactive, GPR7 antag inactive, OX1R antag-1 inactive, OX1R antag-2 inactive, GalR3 antag conf 15 and CNG parental inactive.
Cc1ccccc1COC(=O)c1cc([N+](=O)[O-])ccc1N1CCOCC1 was read as GalR3 antag inactive, CHO parental Ca inactive, GPR7 antag inactive, OX1R antag-1 inactive and OX1R antag-2 inactive.
CC(=O)N1c2ccc(S(=O)(=O)N3CCC(C(=O)Nc4cccc(C)n4)CC3)cc2CC1C (stereo unspecified) was read as GalR3 antag 51, CHO parental Ca inactive, GPR7 antag inactive, OX1R antag-1 inactive, OX1R antag-2 inactive, GalR3 antag conf 94 and CNG parental inactive.
For CCN1C(=O)[C@@H]2[C@@H](c3ccc(-c4ccc(Cl)c(Cl)c4)c(OC)c3)N3CCCC[C@@]3(C(=O)OC)[C@@H]2C1=O the results were GalR3 antag 13, CHO parental Ca inactive, OX1R antag-1 inactive, OX1R antag-2 inactive, GalR3 antag conf inactive and CNG parental 1.9.
For COc1ccc(CC2(CO)CCN(Cc3cnn(-c4ccc(F)cc4)c3)CC2)cc1 the results were GalR3 antag 17, CHO parental Ca inactive, GPR7 antag inactive, OX1R antag-1 inactive, OX1R antag-2 inactive, GalR3 antag conf inactive and CNG parental 1.5.
CC(=O)N1c2ccc(S(=O)(=O)NCC3CCC(C(=O)Nc4cccc(C)n4)CC3)cc2CC1C (stereo unspecified) was read as GalR3 antag 24, CHO parental Ca inactive, GPR7 antag inactive, OX1R antag-1 inactive, OX1R antag-2 inactive, GalR3 antag conf inactive and CNG parental inactive.
`COc1ccc(CC2(CO)CCN(CC3=Cc4cc(Cl)ccc4OC3)CC2)cc1` gave GalR3 antag 70, CHO parental Ca 64, GPR7 antag inactive, OX1R antag-1 43, OX1R antag-2 inactive, GalR3 antag conf 76 and CNG parental 2.2.
N#Cc1cc(C(=O)c2ccccc2O)cn(-c2nccs2)c1=O was read as GalR3 antag inactive, CHO parental Ca inactive, GPR7 antag inactive, OX1R antag-1 inactive and OX1R antag-2 inactive.
`Cc1cc(Cl)c(S(=O)(=O)N2CCN(c3ccc(F)cc3)CC2)cc1OCC(=O)NC1CCCCC1` gave GalR3 antag 97, CHO parental Ca 58, GPR7 antag inactive, OX1R antag-1 52, OX1R antag-2 inactive, GalR3 antag conf 110 and CNG parental inactive.
`COc1ccc(CC2(CO)CCN(Cc3ccc(OC(F)(F)F)cc3)CC2)cc1` gave GalR3 antag 17, CHO parental Ca inactive, GPR7 antag inactive, OX1R antag-1 inactive, OX1R antag-2 inactive, GalR3 antag conf inactive and CNG parental 1.8.
COc1cccc(C2=NN(C(=O)c3cccs3)C(O)(C(F)(F)F)C2)c1 (stereo unspecified) was read as GalR3 antag 13, CHO parental Ca inactive, GPR7 antag inactive, OX1R antag-1 inactive, OX1R antag-2 inactive, GalR3 antag conf inactive and CNG parental inactive.
`Cc1ccc(C(=O)NCC(c2ccco2)N2CCCCC2)s1` (stereo unspecified) gave GalR3 antag inactive, CHO parental Ca inactive, OX1R antag-1 inactive and OX1R antag-2 inactive.
For O=C(O)Cc1csc(-c2cccc(F)c2)n1 the results were CHO parental Ca inactive, GPR7 antag inactive, OX1R antag-1 inactive, OX1R antag-2 inactive, GalR3 antag conf inactive and CNG parental inactive.
Screening O=C(Cc1ccc(Cl)cc1)Nc1cccc(S(=O)(=O)Nc2ccccc2F)c1 returned GalR3 antag inactive, CHO parental Ca inactive, GPR7 antag inactive, OX1R antag-1 inactive and OX1R antag-2 inactive.
Screening O=C(Cc1ccccc1)N/N=C/C=C/c1ccccc1[N+](=O)[O-] returned GalR3 antag inactive, CHO parental Ca inactive, GPR7 antag inactive, OX1R antag-1 inactive and OX1R antag-2 inactive.
Screening O=C(NCC(c1cccs1)N1CCOCC1)c1cc(S(=O)(=O)N2CCOCC2)ccc1F (stereo unspecified) returned GalR3 antag inactive, CHO parental Ca inactive, OX1R antag-1 inactive and OX1R antag-2 inactive.
`CC(=O)Nc1ccc(NC(=O)CSc2nnc(-c3cccs3)n2N)cc1` gave GalR3 antag inactive, CHO parental Ca inactive, OX1R antag-1 inactive and OX1R antag-2 inactive.

Compound activity: PubChem BioAssay, The Scripps Research Institute Molecular Screening Center
